One may read the inhibition as the relative decrease from the control value, in per cent.

Data set [1] concerns Staphylococcus aureus. In words: Antibiofilm activity against Staphylococcus aureus ATCC 6538 incubated for 24 hrs by crystal violet-staining based assay. The format is functional. An outline of the steps:
(§1)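 Biofilm prevention: 0.5 McFarland inoculum (2.5 µL) in 100 µL TSB with 2% w/v glucose, compound present from the start over 100–0.1 µg/mL, 37 °C 24 h. Washed with PBS, stained 0.1% w/v crystal violet 30 min, eluted with 33% v/v acetic acid, read at 570 nm. BIC50 (50% inhibition versus untreated control) derived by linear regression; triplicate, repeated at least twice.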

Data set [2] has as its system Staphylococcus aureus. Kind of data set: Antimicrobial activity against Staphylococcus aureus ATCC 6538 assessed as growth inhibition of planktonic forms incubated for 24 hrs. The format is organism-based. The following applies: in vitro. The method, boiled down:
(§2)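 Broth microdilution in tryptic soy broth. Two-fold series 100 to 0.75 μg/mL made from a 1 mg/mL stock in 0.9% NaCl. Inoculum ~10⁶ cfu/mL taken from a 24 h culture, 37 °C 24 h.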

Data set [3] deals with Staphylococcus aureus. In words: Antibiofilm activity against Staphylococcus aureus ATCC 25923 incubated for 24 hrs by crystal violet-staining based assay. The format is functional. The method, boiled down:
as §1

Data set [4] concerns Escherichia coli. Kind of data set: Antimicrobial activity against Escherichia coli ATCC 25922 assessed as growth inhibition of planktonic forms incubated for 24 hrs. It is filed as organism-based. The following applies: in vitro. The method, boiled down: as §2
Data set [5] deals with Staphylococcus aureus. Kind of data set: Antimicrobial activity against Staphylococcus aureus ATCC 25923 assessed as growth inhibition of planktonic forms incubated for 24 hrs. It is filed as organism-based. The following applies: in vitro. An outline of the steps: as §2
Data set [6] has as its system Pseudomonas aeruginosa. In words: Antimicrobial activity against Pseudomonas aeruginosa ATCC 15442 assessed as growth inhibition of planktonic forms incubated for 24 hrs. It is filed as organism-based. The following applies: in vitro. An outline of the steps:
as §2

Data set [7] deals with Staphylococcus epidermidis. In words: Antimicrobial activity against Staphylococcus epidermidis ATCC 12228 assessed as growth inhibition of planktonic forms incubated for 24 hrs. It is filed as organism-based. The following applies: in vitro. The method, boiled down: as §2
Data set [8] relates to Escherichia coli. Kind of data set: Antibiofilm activity against Escherichia coli ATCC 25922 incubated for 24 hrs by crystal violet-staining based assay. The format is functional. The method, boiled down: as §1
Data set [9] concerns Staphylococcus epidermidis. Kind of data set: Antibiofilm activity against Staphylococcus epidermidis ATCC 12228 incubated for 24 hrs by crystal violet-staining based assay. It is filed as functional. The method, boiled down: as §1
Data set [10] relates to Pseudomonas aeruginosa. Kind of data set: Antibiofilm activity against Pseudomonas aeruginosa ATCC 15442 incubated for 24 hrs by crystal violet-staining based assay. It is filed as functional. The method, boiled down:
as §1

In data set [11] the test system is Pseudomonas aeruginosa. Kind of data set: Antibiofilm activity against Pseudomonas aeruginosa ATCC 15442 assessed as inhibition of biofilm formation at 100 ug/ml incubated for 24 hrs by crystal violet-staining based assay. The format is functional. The following applies: ATCC 15442, 24 h.
For data set [12], the system named is Escherichia coli. Kind of data set: Antibiofilm activity against Escherichia coli ATCC 25922 assessed as inhibition of biofilm formation at 100 ug/ml incubated for 24 hrs by crystal violet-staining based assay. The following applies: ATCC 25922, 24 h. It is filed as functional.

Calls of active or inactive are those of the source. The calls are words filed in the database; no cut-off is given here.

As for `Br.Clc1ccc2[nH]cc(-c3nn4cc(-c5ccccc5)nc4s3)c2c1`, the MBIC50 result (in the data set on Staphylococcus aureus [1]; with Staphylococcus aureus [3]; with Escherichia coli [8]; in [9]; in the data set with Pseudomonas aeruginosa [10]) was “inactive” throughout. For the same molecule, the MIC (in the data set with Staphylococcus aureus [2]; in the data set with Escherichia coli [4]; with Staphylococcus aureus [5]; with Pseudomonas aeruginosa [6]; in data set [7]) was greater than 100 mg/L in each case.

In the case of `Br.Cn1cc(-c2nn3cc(-c4ccc([N+](=O)[O-])cc4)nc3s2)c2cc(Br)ccc21`, the MBIC50 stood at 3.1 µM in the data set on Staphylococcus aureus [1]; 20.9 µM with Staphylococcus aureus [3]; 19.6 µM in the data set on Escherichia coli [8]; 71.7 µM in data set [9]; 38.6 µM with Pseudomonas aeruginosa [10]. The inhibition entry (with Staphylococcus aureus [1]; with Staphylococcus aureus [3]; in the data set on Escherichia coli [8]; in data set [9]; with Pseudomonas aeruginosa [10]) was “Dose-dependent effect” each time. Further, the MIC (in the data set on Staphylococcus aureus [2]; in the data set on Escherichia coli [4]; in the data set on Staphylococcus aureus [5]; in the data set on Pseudomonas aeruginosa [6]; in data set [7]) was greater than 100 mg/L each time.

As to `Br.Brc1ccc2[nH]cc(-c3nn4cc(-c5ccccc5)nc4s3)c2c1`, the MBIC50 result (in the data set with Staphylococcus aureus [1]; in the data set on Staphylococcus aureus [3]; in the data set with Escherichia coli [8]; in [9]; with Pseudomonas aeruginosa [10]) was “inactive” throughout. The MIC (in the data set on Staphylococcus aureus [2]; in the data set with Escherichia coli [4]; in the data set on Staphylococcus aureus [5]; in the data set with Pseudomonas aeruginosa [6]; in data set [7]) was greater than 100 mg/L throughout.

For the molecule `Br.COc1cccc(-c2cn3nc(-c4c[nH]c5ccccc45)sc3n2)c1`, the MBIC50 came to 37 µM with Staphylococcus aureus [1]; 80.2 µM with Staphylococcus aureus [3]; 69.7 µM with Escherichia coli [8]; 33.4 µM in data set [9]; 80.2 µM in the data set with Pseudomonas aeruginosa [10]. The inhibition result (in the data set on Staphylococcus aureus [1]; with Staphylococcus aureus [3]; in the data set with Escherichia coli [8]; in [9]; in the data set with Pseudomonas aeruginosa [10]) was “Dose-dependent effect” throughout. In addition, the MIC (in the data set on Staphylococcus aureus [2]; in the data set with Escherichia coli [4]; in the data set on Staphylococcus aureus [5]; in the data set with Pseudomonas aeruginosa [6]; in data set [7]) was greater than 100 mg/L in each case.

Turning to `Br.Fc1ccc(-c2cn3nc(-c4c[nH]c5ccc(Cl)cc45)sc3n2)cc1`, the inhibition at 100 µg/mL in the data set on Pseudomonas aeruginosa [11] and with Escherichia coli [12] was less than 15% each time. Besides, the MBIC50 is 24.2 µM in the data set on Staphylococcus aureus [1], 51.3 µM in the data set on Staphylococcus aureus [3] and 100.7 µM in data set [9]. Also, the inhibition entry (with Staphylococcus aureus [1]; in the data set with Staphylococcus aureus [3]; in data set [9]) was “Dose-dependent effect” each time. The MIC (in the data set with Staphylococcus aureus [2]; in the data set on Escherichia coli [4]; with Staphylococcus aureus [5]; in the data set on Pseudomonas aeruginosa [6]; in data set [7]) was greater than 100 mg/L each time.

In the case of `Br.Cn1cc(-c2nn3cc(-c4ccc(F)cc4)nc3s2)c2cc(Br)ccc21`, the MBIC50 entry (in the data set with Staphylococcus aureus [1]; in the data set on Staphylococcus aureus [3]; in the data set on Escherichia coli [8]; in data set [9]; in the data set with Pseudomonas aeruginosa [10]) was “inactive” throughout. Besides, the MIC (in the data set with Staphylococcus aureus [2]; in the data set with Escherichia coli [4]; with Staphylococcus aureus [5]; in the data set with Pseudomonas aeruginosa [6]; in data set [7]) was greater than 100 mg/L in each case.

Consider `Br.O=[N+]([O-])c1ccc(-c2cn3nc(-c4c[nH]c5ccc(Cl)cc45)sc3n2)cc1`, for which the inhibition at 100 µg/mL with Pseudomonas aeruginosa [11] and in the data set on Escherichia coli [12] was less than 15% in each case. Further, the MBIC50 with Staphylococcus aureus [1] is 35.8 µM; with Staphylococcus aureus [3], 55.3 µM; in [9], 28.5 µM. In addition, the inhibition result (in the data set with Staphylococcus aureus [1]; with Staphylococcus aureus [3]; in [9]) was “Dose-dependent effect” throughout. Also, the MIC (in the data set with Staphylococcus aureus [2]; with Escherichia coli [4]; in the data set on Staphylococcus aureus [5]; in the data set with Pseudomonas aeruginosa [6]; in [7]) was greater than 100 mg/L each time.

For `FC(F)(F)c1ccc(-c2cn3nc(-c4c[nH]c5ccc(Br)cc45)sc3n2)cc1`, the inhibition at 100 µg/mL in the data set on Pseudomonas aeruginosa [11] and in the data set with Escherichia coli [12] was less than 15% in each case. Also, the MBIC50 in the data set on Staphylococcus aureus [1] was 13.3 µM; in the data set on Staphylococcus aureus [3] it was 16.8 µM; in [9], 19.2 µM. The inhibition result (in the data set on Staphylococcus aureus [1]; in the data set with Staphylococcus aureus [3]; in [9]) was “Dose-dependent effect” throughout. The MIC (in the data set with Staphylococcus aureus [2]; in the data set on Escherichia coli [4]; in the data set on Staphylococcus aureus [5]; with Pseudomonas aeruginosa [6]; in [7]) was greater than 100 mg/L each time.

For the molecule `FC(F)(F)c1ccc(-c2cn3nc(-c4c[nH]c5ccccc45)sc3n2)cc1`, the MBIC50 result (in the data set with Staphylococcus aureus [1]; in the data set with Staphylococcus aureus [3]; with Escherichia coli [8]; in data set [9]; in the data set with Pseudomonas aeruginosa [10]) was “inactive” each time. The MIC (in the data set with Staphylococcus aureus [2]; with Escherichia coli [4]; in the data set on Staphylococcus aureus [5]; with Pseudomonas aeruginosa [6]; in data set [7]) was greater than 100 mg/L each time.

As to `COc1ccc(OC)c(-c2cn3nc(-c4cn(C)c5ccc(Cl)cc45)sc3n2)c1`, the inhibition at 100 µg/mL with Pseudomonas aeruginosa [11] and in the data set on Escherichia coli [12] was less than 15% each time. For the same molecule, the MBIC50 in the data set with Staphylococcus aureus [1] was found to be 69.4 µM; in the data set with Staphylococcus aureus [3], 163 µM; in [9] it was 8.1 µM. The inhibition entry (in the data set on Staphylococcus aureus [1]; with Staphylococcus aureus [3]; in [9]) was “Dose-dependent effect” throughout. The MIC (in the data set on Staphylococcus aureus [2]; with Escherichia coli [4]; in the data set with Staphylococcus aureus [5]; in the data set on Pseudomonas aeruginosa [6]; in [7]) was greater than 100 mg/L each time.

In the case of `Br.Cn1cc(-c2nn3cc(-c4ccc(F)cc4)nc3s2)c2ccccc21`, the inhibition at 100 µg/mL in the data set on Pseudomonas aeruginosa [11] and in the data set on Escherichia coli [12] was less than 15% throughout. Besides, the figures for the MBIC50 (in the data set on Staphylococcus aureus [1]; in the data set with Staphylococcus aureus [3]; in data set [9]) were 17.9 µM, 8.6 µM and 68.9 µM, respectively. The inhibition entry (in the data set with Staphylococcus aureus [1]; with Staphylococcus aureus [3]; in data set [9]) was “Dose-dependent effect” in each case. Further, the MIC (in the data set with Staphylococcus aureus [2]; in the data set on Escherichia coli [4]; with Staphylococcus aureus [5]; in the data set with Pseudomonas aeruginosa [6]; in [7]) was greater than 100 mg/L each time.

Source of the values: ChEMBL document CHEMBL4339190, “2,6-Disubstituted imidazo[2,1-b][1,3,4]thiadiazole derivatives as potent staphylococcal biofilm inhibitors” (Eur J Med Chem, 2019).
